Experiment [1] in a line: Selectivity index, ratio of INH for antiparasitic activity against Plasmodium falciparum infected in human Erythrocyte assessed as inhibition of merozoite egress from human Erythrocyte at 25 uM to INH for antiparasitic activity against synchronous parasite Plasmodium falciparum infected in human Erythrocyte at 25 uM. The class given is functional. In short, it runs like this:
(§1)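 SI = 1 − (% trophogony inhibition / % T0-T8 egress inhibition), each at the same concentration. Trophogony arm: 0-3 h rings, 28 h exposure, washout, 38 h regrowth. Egress arm: late schizonts, 8 h exposure. Both read as parasitemia by flow cytometry vs DMSO.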

The subject of experiment [2] is Plasmodium falciparum. The experiment in a line: Antiparasitic activity against Plasmodium falciparum infected in human Erythrocyte assessed as inhibition of merozoite egress from human Erythrocyte at 25 uM measured for 8 hrs by flow cytometry analysis relative to control. The class given is functional. Summed up: (§2)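 P. falciparum cultured in human RBCs, RPMI 1640 with 25 mM HEPES, 2.5% Albumax II, 100 μM hypoxanthine, 37 °C, 5% O2/5% CO2. Sorbitol-synchronized, plasmion-enriched late schizonts at 2% hematocrit, 1% parasitemia exposed to compound for 8 h. Fixed in glutaraldehyde, permeabilized, RNase-treated, stained with YOYO-1. Ring parasitemia by flow cytometry (100,000 events) vs DMSO. Triplicate; IC50 from 16 concentrations, 180 to 0.8 μM.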
In general terms: A flow cytometer gives signals particle by particle.

Experiment [3] concerns the target T1, Subtilisin-like protease 1 (Plasmodium falciparum, UniProt O61142).
T1 sequence (O61142 whole entry): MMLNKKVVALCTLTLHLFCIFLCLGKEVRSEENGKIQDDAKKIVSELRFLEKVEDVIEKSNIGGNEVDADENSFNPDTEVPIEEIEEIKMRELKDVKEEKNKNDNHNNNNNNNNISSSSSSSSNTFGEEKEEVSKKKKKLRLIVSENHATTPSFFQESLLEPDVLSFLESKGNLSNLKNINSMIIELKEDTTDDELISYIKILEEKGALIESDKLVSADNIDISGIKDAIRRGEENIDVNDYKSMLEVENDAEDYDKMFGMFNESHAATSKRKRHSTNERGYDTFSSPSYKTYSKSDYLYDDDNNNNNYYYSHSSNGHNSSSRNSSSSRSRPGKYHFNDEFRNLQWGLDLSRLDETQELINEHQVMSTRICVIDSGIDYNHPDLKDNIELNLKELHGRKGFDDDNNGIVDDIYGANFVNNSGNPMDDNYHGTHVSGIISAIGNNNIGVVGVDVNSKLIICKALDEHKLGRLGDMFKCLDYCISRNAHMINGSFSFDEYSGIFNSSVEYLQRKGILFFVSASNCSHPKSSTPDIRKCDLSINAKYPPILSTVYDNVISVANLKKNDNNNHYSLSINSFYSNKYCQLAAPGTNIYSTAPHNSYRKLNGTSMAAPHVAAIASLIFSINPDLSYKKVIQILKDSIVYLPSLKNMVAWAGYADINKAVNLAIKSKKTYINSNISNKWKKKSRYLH
The experiment in a line: Inhibition of full length recombinant Plasmodium falciparum SUB1 using Dabsyl-KLVSADNIDIS-EDANS as substrate measured every 2 mins for 1 hr by FRET assay.

The subject of experiment [4] is Plasmodium falciparum. In words: Antiparasitic activity against synchronous parasite Plasmodium falciparum infected in human Erythrocyte at 100 uM incubated for 28 hrs followed by compound washout and measured after 38 hrs. The class given is functional. In short, it runs like this: (§3)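 Trophogony off-target check: synchronous 0-3 h post-invasion rings (2% hematocrit, 1% parasitemia) exposed to compound or matched DMSO (1% or 0.25% final) for 28 h. Cells then washed and recultured without compound for 38 h. Parasitemia read by YOYO-1 flow cytometry; growth inhibition expressed relative to DMSO.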

Experiment [5] is described as follows: Inhibition of full length recombinant Plasmodium vivax SUB1 expressed in Drosophila S2 cells using Dabsyl-KLVGADDV-SLA-EDANS as substrate measured every 2 mins for 1 hr by FRET assay.
Experiment [6] can be described thus: Selectivity index, ratio of INH for antiparasitic activity against Plasmodium falciparum infected in human Erythrocyte assessed as inhibition of merozoite egress from human Erythrocyte at 100 uM to INH for antiparasitic activity against synchronous parasite Plasmodium falciparum infected in human Erythrocyte at 100 uM. The class given is functional. Summed up:
as §1

The test system of experiment [7] is Subtilisin-like protease 1 (Plasmodium vivax). The experiment in a line: Binding affinity to Plasmodium vivax SUB1 catalytic domain assessed as thermal stabilization by measuring change in melting temperature by differential scanning fluorimetry. (In DSF a fluorescence change marks the thermal transition of the protein.)
Experiment [8] concerns Plasmodium falciparum. In words: Antiparasitic activity against Plasmodium falciparum infected in human Erythrocyte assessed as inhibition of merozoite egress from human Erythrocyte at 100 uM measured for 8 hrs by flow cytometry analysis relative to control. Type of experiment: functional. In short, it runs like this:
as §2

Experiment [9] deals with Plasmodium falciparum. In words: Antiparasitic activity against synchronous parasite Plasmodium falciparum infected in human Erythrocyte at 25 uM incubated for 28 hrs followed by compound washout and measured after 38 hrs. Type of experiment: functional. Summed up:
as §3

Experiment [10] has as its system Plasmodium falciparum. The experiment in a line: Antiparasitic activity against Plasmodium falciparum infected in human Erythrocyte assessed as inhibition of merozoite egress from human Erythrocyte measured for 8 hrs by flow cytometry analysis. The class given is functional, organism-based. Summed up: as §2

Molecules are shown by their SMILES. Numbered stars: 1 amine (or outer) side, 2 acyl side, 3 side chain; on linkers, the order of the positions; unused ones are H or OH. Square brackets hold non-standard residues; d marks the D form. Peptide text beside a SMILES is read from it. Gly(cPent) = N[C@H](C(=O)O)C1CCCC1; X1 = C[C@H](N[*:1])C(=O)C(=O)[*:2]

The results in this text go back to ChEMBL document CHEMBL5512639, “Insights from structure-activity relationships and the binding mode of peptidic α-ketoamide inhibitors of the malaria drug target subtilisin-like SUB1” (Eur J Med Chem, 2024).

A word on the inhibition: it is the drop in the measured response relative to a control, in per cent. For orientation: IC50 means the concentration that gives 50% inhibition. What is called ΔTm is the change in melting temperature against a reference sample. With `CC(=O)N[C@H](C(=O)N[C@H](C(=O)N[C@@H](C)C(=O)N[C@@H](C)C(=O)C(=O)N[C@@H](CC(=O)O)C(=O)N[C@H](C(N)=O)C1CCCC1)[C@@H](C)O)C1CCCC1` (Ac-[Gly(cPent)]TA[X1]D[Gly(cPent)]-NH2), the entries for the “Selectivity Index” value in [1] and in experiment [6] were 1 and 0.94, respectively. The inhibition at 25 µM in experiment [2] was determined as 60%. The IC50 in [3] amounted to 10 nM; in experiment [5] it was 12 nM; in [10] it was 22600 nM. The figures for the Activity in experiment [4] and in [9] were 6% and 0%, respectively. Also, the ΔTm in [7] was found to be 12.7 °C. The inhibition at 100 µM in experiment [8] came to 100%.
